Test results published in PubChem BioAssay.
A number with no mark means an inactive call.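 How the source made its calls, unless noted: active means growth inhibition above 25% in both replicates, a cutoff set 3 SD above the mean; inconclusive means above 25% in only one replicate; inactive means the rest.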

assay: growth suppression of yeast trafficking mutant, preliminary HTS, modulators of trafficking downstream of Golgi apparatus project, 1536-format plate, OD 615 nm (AID 637; in the data active means inhibition above about 30%); conditions: yeast transport mutant growth, absorbance 615 nm, 18 h; stronger effect = higher value

Compound	inhibition [%]
CC1CCc2nn(CC(=O)NCc3ccc4c(c3)OCO4)cc2C1 (stereo not given)	2.79
CCC(C)(C(=O)NC1CCCC1)N(Cc1cccs1)C(C)=O (stereo not given)	5.08
COc1ccc(CCNC(=O)c2cnn3ccccc23)c(OC)c1OC	-2.67
CC1CCCN(S(=O)(=O)c2coc(C(N)=O)c2)C1 (stereo not given)	1
Cn1c(C(=O)NCC2CCCO2)cc2c(=O)n(C)c3ccccc3c21 (stereo not given)	2.17
O=C(Nc1cnn(Cc2ccc(Cl)cc2Cl)c1)c1noc2c1CCCC2	-3.17
Clc1cccc(N2CCN(Cc3nc(-c4ccccc4)no3)CC2)c1	-6.5
COC(=O)C1=C(C)NC(C)=C(C(=O)OC)C1C1CC=CCC1 (stereo not given)	6.89
Cc1nnc(SCC(=O)NCc2ccccc2)s1	-2
CC1=C(C(=O)Nc2ccc(F)cc2)C(c2cccc(C)c2)n2nc(CCCO)nc2N1 (stereo not given)	-2.83
CCOc1ccc(OCCCCN(C)C)cc1	1.5
CCCC(=O)C1=C(N(C)c2ccccc2)CC(C)(C)C(C(=O)OC)C1=O (stereo not given)	-2.83
CC1Cc2ccccc2N1C(=O)C12CCC(C)(C(=O)C1)C2(C)C (stereo not given)	-4.84
CC1CN(c2ccc(Oc3ccccc3)cc2)c2nc3c(c(=O)n(CC(N)=O)c(=O)n3C)n2C1 (stereo not given)	-5.17
COc1ccc(N2CCN(C(c3ccccc3)c3sc4nc(C)nn4c3O)CC2)cc1 (stereo not given)	-2.17
O=C(CCn1c(=O)oc2ccccc21)NCc1ccco1	-5.17
COc1cccc(C2CC(c3ccc(C)cc3)n3nc(N)nc3N2)c1 (stereo not given)	3.5
Cc1onc(-c2c(Cl)cccc2Cl)c1C(=O)NCC1CCCO1 (stereo not given)	-5.74
CC(=O)Nc1cccc(NC(=O)CSc2nn3c(=O)c(C)nnc3s2)c1	-4.33
Cc1ccc2cc(CCNC(=O)C(C)C)c(=O)[nH]c2c1C	-1

Compound	inhibition [%]
CCOC(=O)c1c(C)n(C)c2c(C)cc(O)c(OC(C)=O)c12	0.5
CC(C)(O)C#Cc1ccc(C(=O)N2CCN(C(=O)c3ccco3)CC2)cc1	2.74
COc1ccc(-n2ncc3c(N4CCC(C)CC4)ncnc32)cc1	3
CCc1nc2sc(C)c(C)c2c(=O)n1CCO	-3.67
COc1cc2c(cc1OC)CN(C(=O)CSc1nc3[nH]ncc3c(=O)n1-c1ccccc1)CC2	-2.62
Cc1ccccc1-n1c(Cn2c(=O)sc3ccccc32)nnc1SCC(N)=O	-1.97
Cc1nc2sc(C(c3cccs3)N3CCOCC3)c(O)n2n1 (stereo not given)	-0.83
Cc1nc2ccccc2c2oc(C(=O)N3CCN(C(=O)c4ccco4)CC3)cc12	1.67
CCC(C)NC(=O)c1cn(CC)c2ccc(S(=O)(=O)N(C)C)cc2c1=O (stereo not given)	-2.33
O=C(OCN1C(=O)c2ccccc2C1=O)C1CCCCC1	-7.17
O=C(Nc1nc(-c2ccccn2)cs1)C1CC1	-3.17
COCCOC(=O)C1=C(C)N=c2s/c(=C\c3cccs3)c(=O)n2C1c1cccs1 (stereo not given)	-8.17
CCOC(=O)c1sc2nc(NC(=O)C(C)(C)C)sc2c1C	-4.59
Cn1c(Cc2ccccc2)nnc1SCC(=O)NC1CCCCC1	3
CCCNC(=O)C1CC(=O)N(c2ccc(OCC(=O)Nc3cc(C)cc(C)c3)cc2)C1 (stereo not given)	-4.33
O=P(O)(CN1CCCCCC1)CN1CCCCCC1	-0.82
O=c1oc2c3c4c(cc2cc1-c1nc2ccccc2[nH]1)CCCN4CCC3	6
CCOC(=O)c1[nH]c(C)c(C(=O)NC)c1C	-1.17
CCCOc1ccc(C2C(C(=O)OC)=CN(CCOC)C=C2C(=O)OC)cc1	3.11
CCCCN(CC)CCCNC(=O)c1cc2c(=O)n(C)c3ccccc3c2n1C	-2

assay: S. cerevisiae growth inhibition in permissive medium (OD615), pilot counter-assay for S. cerevisiae lifespan shortening project, permissive growth control (AID 705); conditions: OD615, 24 h, at 10 µM, stronger effect = higher value
Outline: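 System: S. cerevisiae with engineered DeaD lifespan system / Measured by: absorbance (optical density) at 615 nm / Read-out: reduction in yeast growth (OD615) / Times: 4 h cell pre-growth, 24 h exposure at 30 °C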

Compound	growth inhibition [%]
CC1CCc2nn(CC(=O)NCc3ccc4c(c3)OCO4)cc2C1 (stereo not given)	-0.315
CCC(C)(C(=O)NC1CCCC1)N(Cc1cccs1)C(C)=O (stereo not given)	-17.6
COc1ccc(CCNC(=O)c2cnn3ccccc23)c(OC)c1OC	-9.7
CC1CCCN(S(=O)(=O)c2coc(C(N)=O)c2)C1 (stereo not given)	-19.2
Cn1c(C(=O)NCC2CCCO2)cc2c(=O)n(C)c3ccccc3c21 (stereo not given)	-6.67
O=C(Nc1cnn(Cc2ccc(Cl)cc2Cl)c1)c1noc2c1CCCC2	2.94
Clc1cccc(N2CCN(Cc3nc(-c4ccccc4)no3)CC2)c1	3.02
COC(=O)C1=C(C)NC(C)=C(C(=O)OC)C1C1CC=CCC1 (stereo not given)	-3.42
Cc1nnc(SCC(=O)NCc2ccccc2)s1	-11.3
CC1=C(C(=O)Nc2ccc(F)cc2)C(c2cccc(C)c2)n2nc(CCCO)nc2N1 (stereo not given)	-1.56
CCOc1ccc(OCCCCN(C)C)cc1	-10
CCCC(=O)C1=C(N(C)c2ccccc2)CC(C)(C)C(C(=O)OC)C1=O (stereo not given)	-1.78
CC1Cc2ccccc2N1C(=O)C12CCC(C)(C(=O)C1)C2(C)C (stereo not given)	-23.2
CC1CN(c2ccc(Oc3ccccc3)cc2)c2nc3c(c(=O)n(CC(N)=O)c(=O)n3C)n2C1 (stereo not given)	-3.86
COc1ccc(N2CCN(C(c3ccccc3)c3sc4nc(C)nn4c3O)CC2)cc1 (stereo not given)	1.81
O=C(CCn1c(=O)oc2ccccc21)NCc1ccco1	-2.37
COc1cccc(C2CC(c3ccc(C)cc3)n3nc(N)nc3N2)c1 (stereo not given)	0.34
Cc1onc(-c2c(Cl)cccc2Cl)c1C(=O)NCC1CCCO1 (stereo not given)	6.24
CC(=O)Nc1cccc(NC(=O)CSc2nn3c(=O)c(C)nnc3s2)c1	-3.39
Cc1ccc2cc(CCNC(=O)C(C)C)c(=O)[nH]c2c1C	-15.2

Compound	growth inhibition [%]
CCOC(=O)c1c(C)n(C)c2c(C)cc(O)c(OC(C)=O)c12	-11.9
CC(C)(O)C#Cc1ccc(C(=O)N2CCN(C(=O)c3ccco3)CC2)cc1	-17.3
COc1ccc(-n2ncc3c(N4CCC(C)CC4)ncnc32)cc1	-1.23
CCc1nc2sc(C)c(C)c2c(=O)n1CCO	-1.03
COc1cc2c(cc1OC)CN(C(=O)CSc1nc3[nH]ncc3c(=O)n1-c1ccccc1)CC2	0.33
Cc1ccccc1-n1c(Cn2c(=O)sc3ccccc32)nnc1SCC(N)=O	-3.65
Cc1nc2sc(C(c3cccs3)N3CCOCC3)c(O)n2n1 (stereo not given)	-7.23
Cc1nc2ccccc2c2oc(C(=O)N3CCN(C(=O)c4ccco4)CC3)cc12	-6.06
CCC(C)NC(=O)c1cn(CC)c2ccc(S(=O)(=O)N(C)C)cc2c1=O (stereo not given)	2.96
O=C(OCN1C(=O)c2ccccc2C1=O)C1CCCCC1	0.93
O=C(Nc1nc(-c2ccccn2)cs1)C1CC1	0.675
COCCOC(=O)C1=C(C)N=c2s/c(=C\c3cccs3)c(=O)n2C1c1cccs1 (stereo not given)	-9.14
CCOC(=O)c1sc2nc(NC(=O)C(C)(C)C)sc2c1C	-1.74
Cn1c(Cc2ccccc2)nnc1SCC(=O)NC1CCCCC1	1.09
CCCNC(=O)C1CC(=O)N(c2ccc(OCC(=O)Nc3cc(C)cc(C)c3)cc2)C1 (stereo not given)	-14.5
O=P(O)(CN1CCCCCC1)CN1CCCCCC1	-16.8
O=c1oc2c3c4c(cc2cc1-c1nc2ccccc2[nH]1)CCCN4CCC3	4.75
CCOC(=O)c1[nH]c(C)c(C(=O)NC)c1C	-4.37
CCCOc1ccc(C2C(C(=O)OC)=CN(CCOC)C=C2C(=O)OC)cc1	-11.5
CCCCN(CC)CCCNC(=O)c1cc2c(=O)n(C)c3ccccc3c2n1C	-8.88
